Results of several laboratories.
Protocols differ between the studies behind these lines.
Read-out: cell growth or viability

| SMILES | cell line | assay | conditions | quantity | value |
| --- | --- | --- | --- | --- | --- |
| CC(=NNC(=O)c1ccccc1O)c1ccc(Nc2nnc(-c3ccc(Cl)cc3)c3ccccc23)cc1 | MCF7 | MTT | 5 µM | cell death | 66.2% |
| CCNCCCn1c2c(c3cc(OC)c(OC)cc3c1=O)C(=O)c1cc3c(nc1-2)OCO3 | THP-1 | MTS | 72 h | IC50 | 358 nM |
| CC(=NNC(=S)Nc1ccccc1)c1ccc(Nc2nnc(-c3ccc(Cl)cc3)c3ccccc23)cc1 | MCF7 | MTT | 1.25 µM, 24 h | viability | 27.5% |
| COc1cc2c3c(n(CCCNCCO)c(=O)c2cc1OC)-c1nc2c(cc1C3=O)OCO2 | AMO1 | MTS | 72 h | IC50 | 461 nM |
| CC1(C)CCC2(CC1)N[C@@H](C(=O)N[C@@H]1CC[C@@H](C(N)=O)OC1)[C@H](c1ccnc(Cl)c1F)[C@]21C(=O)Nc2cc(Cl)ccc21 | SJSA-1 | resazurin | 72 h | IC50 | 115 nM |
| C=C(F)C(=O)N1CCN(c2nc(OC[C@@H]3CCCN3C)nc3c2CCN(c2cccc4cccc(Cl)c24)C3)C[C@@H]1CC#N | SW-620 | ATP luminescence | 3D culture | IC50 | > 1000 nM |
| CC(=NNC(=O)c1ccccc1)c1ccc(Nc2nnc(-c3ccc(Cl)cc3)c3ccccc23)cc1 | MCF7 | MTT | 2.5 µM | cell death | 86.3% |
| Cc1noc2c1-c1ccccc1C(c1ccc(Cl)cc1)=N[C@H]2CC(N)=O | THP-1 | ATP luminescence | 72 h | IC50 | 377 nM |
| COc1cc2c3c(n(CCCN4CCOCC4)c(=O)c2cc1OC)-c1nc2c(cc1C3=O)OCO2 | AMO1 | MTS | 72 h | IC50 | 1220 nM |
| Cc1c(C(=O)O)ccc2c3n(nc12)[C@@H]1[C@H](C3)N(CC2CC2)[C@@]2(C(=O)Nc3cc(Cl)ccc32)[C@H]1c1cccc(Cl)c1F | A204 | – | – | GI50 | 0.28 nM |
| CC(=NNC(=O)c1ccncc1)c1ccc(Nc2nnc(-c3ccc(Cl)cc3)c3ccccc23)cc1 | MCF7 | MTT | 10 µM, 24 h | viability | 8.76% |
| C=CC(=O)NC1CCN(c2ncc3ncnc(Nc4ccc(Oc5ccc6c(c5)ncn6C)c(C)c4)c3n2)CC1 | NCI-H441 | – | – | EC50 | 693 nM |
| COc1cc2c3c(n(CCCNC(C)C)c(=O)c2cc1OC)-c1nc2c(cc1C3=O)OCO2 | THP-1 | MTS | 72 h | IC50 | 602 nM |
| O=C(C=Cc1ccccc1)Nc1ccc(Oc2nnc(-c3ccc(Cl)cc3)c3ccccc23)cc1 | MCF7 | MTT | 2.5 µM | cell death | 78.8% |
| COc1cc2c3c(n(CCCn4ccnc4)c(=O)c2cc1OC)-c1nc2c(cc1C3=O)OCO2 | THP-1 | MTS | 72 h | IC50 | 1020 nM |
| CCN1[C@@H](C(=O)NC23CCC(C(=O)O)(CC2)CC3)[C@H](c2cccc(Cl)c2F)[C@]2(C(=O)Nc3cc(Cl)ccc32)C12CCCCC2 | SJSA-1 | resazurin | 72 h | IC50 | 106 nM |
